Laboratory results from paper PMC9710334 (BMJ Open Gastroenterology, 2022).
Entries after “also recorded” stand apart in the source; their conditions may differ.

Tested on: patients with advanced primary biliary cholangitis
Assay: Phase 1 trial: adverse events graded by CTCAE v4.0, safety and tolerability
Type: in vivo, human
In short: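 Seven advanced PBC patients (stage III or higher) received OP-724 iv at 280 (n=6) or 380 (n=1) mg/m2 over 4 hours, twice weekly for 12 cycles, after a single dose given 7 days before cycle 1. AEs and laboratory results were recorded throughout and graded by CTCAE v4.0. The primary endpoint was SAEs where drug causality could not be excluded.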

C[C@H]1[C@H]2N(C(=O)CN(C)N2C(=O)NCc2ccccc2)[C@@H](Cc2ccc(OP(=O)(O)O)cc2)C(=O)N1Cc1cccc2cccnc12 [OP-724]
Tooth fracture, Grade 2, patients n (%) (280 mg/m^2/4 hours (n=6)): 0
Tooth fracture, Grades 3–5, patients n (%) (280 mg/m^2/4 hours (n=6)): 0
Vomiting, Grade 1, patients n (%) (280 mg/m^2/4 hours (n=6)): 1 (17%)
Vomiting, Grade 2, patients n (%) (280 mg/m^2/4 hours (n=6)): 0
Vomiting, Grades 3–5, patients n (%) (280 mg/m^2/4 hours (n=6)): 0
Abdominal discomfort, Grade 1, patients n (%) (380 mg/m^2/4 hours (n=1)): 0
Abdominal discomfort, Grade 2, patients n (%) (380 mg/m^2/4 hours (n=1)): 0
Abdominal discomfort, Grades 3–5, patients n (%) (380 mg/m^2/4 hours (n=1)): 0
Back pain, Grade 1, patients n (%) (380 mg/m^2/4 hours (n=1)): 0
Back pain, Grade 2, patients n (%) (380 mg/m^2/4 hours (n=1)): 0
Back pain, Grades 3–5, patients n (%) (380 mg/m^2/4 hours (n=1)): 0
Constipation, Grade 1, patients n (%) (380 mg/m^2/4 hours (n=1)): 0
Constipation, Grade 2, patients n (%) (380 mg/m^2/4 hours (n=1)): 0
Constipation, Grades 3–5, patients n (%) (380 mg/m^2/4 hours (n=1)): 0
Dermatitis contact, Grade 1, patients n (%) (380 mg/m^2/4 hours (n=1)): 0
Dermatitis contact, Grade 2, patients n (%) (380 mg/m^2/4 hours (n=1)): 0
Dermatitis contact, Grades 3–5, patients n (%) (380 mg/m^2/4 hours (n=1)): 0
Diarrhoea, Grade 1, patients n (%) (380 mg/m^2/4 hours (n=1)): 0
Diarrhoea, Grade 2, patients n (%) (380 mg/m^2/4 hours (n=1)): 0
Diarrhoea, Grades 3–5, patients n (%) (380 mg/m^2/4 hours (n=1)): 0
Dry skin, Grade 1, patients n (%) (380 mg/m^2/4 hours (n=1)): 0
Dry skin, Grade 2, patients n (%) (380 mg/m^2/4 hours (n=1)): 0
Dry skin, Grades 3–5, patients n (%) (380 mg/m^2/4 hours (n=1)): 0
Fever, Grade 2, patients n (%) (380 mg/m^2/4 hours (n=1)): 0
Fever, Grades 3–5, patients n (%) (380 mg/m^2/4 hours (n=1)): 0
Haemorrhage, Grade 1, patients n (%) (380 mg/m^2/4 hours (n=1)): 0
Haemorrhage, Grade 2, patients n (%) (380 mg/m^2/4 hours (n=1)): 0
Haemorrhage, Grades 3–5, patients n (%) (380 mg/m^2/4 hours (n=1)): 0
Hepatic function abnormal, Grade 1, patients n (%) (380 mg/m^2/4 hours (n=1)): 0
Hepatic function abnormal, Grades 3–5, patients n (%) (380 mg/m^2/4 hours (n=1)): 0
Infusion site extravasation, Grade 1, patients n (%) (380 mg/m^2/4 hours (n=1)): 0
Infusion site extravasation, Grade 2, patients n (%) (380 mg/m^2/4 hours (n=1)): 0
Infusion site extravasation, Grades 3–5, patients n (%) (380 mg/m^2/4 hours (n=1)): 0
Nasopharyngitis, Grade 2, patients n (%) (380 mg/m^2/4 hours (n=1)): 0
Nasopharyngitis, Grades 3–5, patients n (%) (380 mg/m^2/4 hours (n=1)): 0
Nausea, Grade 1, patients n (%) (380 mg/m^2/4 hours (n=1)): 0
Nausea, Grade 2, patients n (%) (380 mg/m^2/4 hours (n=1)): 0
Nausea, Grades 3–5, patients n (%) (380 mg/m^2/4 hours (n=1)): 0
Open angle glaucoma, Grade 1, patients n (%) (380 mg/m^2/4 hours (n=1)): 0
Open angle glaucoma, Grade 2, patients n (%) (380 mg/m^2/4 hours (n=1)): 0
Open angle glaucoma, Grades 3–5, patients n (%) (380 mg/m^2/4 hours (n=1)): 0
Renal impairment, Grade 1, patients n (%) (380 mg/m^2/4 hours (n=1)): 0
Renal impairment, Grade 2, patients n (%) (380 mg/m^2/4 hours (n=1)): 0
Renal impairment, Grades 3–5, patients n (%) (380 mg/m^2/4 hours (n=1)): 0
Tooth fracture, Grade 1, patients n (%) (380 mg/m^2/4 hours (n=1)): 0
Tooth fracture, Grade 2, patients n (%) (380 mg/m^2/4 hours (n=1)): 0
Tooth fracture, Grades 3–5, patients n (%) (380 mg/m^2/4 hours (n=1)): 0
Vomiting, Grade 1, patients n (%) (380 mg/m^2/4 hours (n=1)): 0
Vomiting, Grade 2, patients n (%) (380 mg/m^2/4 hours (n=1)): 0
Vomiting, Grades 3–5, patients n (%) (380 mg/m^2/4 hours (n=1)): 0
incidence of SAEs (primary endpoint) (all patients (0/7), 280 or 380 mg/m^2/4 hours iv two times weekly, 12 weeks): 0%
patients who developed general/systemic disorder and administration site status (all patients (3/7)): 42.9%
patients who developed hepatobiliary system disorder (all patients (3/7)): 42.9%
patients who developed gastrointestinal disorder (all patients (4/7)): 57.1%
occurrence rate of side effects (all patients (6/7)): 85.7%
occurrence rate of AEs (all patients (7/7)): 100%
abdominal discomfort (most common AEs) (all seven patients): 29%
abnormal hepatic function (most common AEs) (all seven patients): 43%
recommended dosage (iv infusion two times weekly for 12 weeks, patients with advanced PBC): 280 mg/m^2/4 hours
emetogenicity (managed with standard-of-care antiemetics): mildly or moderately emetogenic
grade of drug-induced liver injury leading to withdrawal (one patient in the 380 mg/m^2/4 hours cohort): grade 2
serious adverse events (in words) (seven patients, 280 or 380 mg/m^2/4 hours iv two times weekly, 12 weeks): did not occur; also recorded: no SAE was observed
deaths related to drug administration (seven patients, administration period): no deaths related to drug administration were observed
fragility fractures (this study): no fragility fractures were recorded
